From ChEMBL document CHEMBL1828622, “Structure-based design and synthesis of 1,3-oxazinan-2-one inhibitors of 11β-hydroxysteroid dehydrogenase type 1” (J Med Chem, 2011)
Blank lines part the entries; values can stand above or below the compound they belong to.

Assays:
[1] = Oral bioavailability in rat at 10 mg/kg; format: ADME, organism-based; settings: in vivo
Method in brief: (§1)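 Rat pharmacokinetics after single iv dose of 2 mg/kg and oral dose of 10 mg/kg; oral vehicle differs by compound: 10% ethanol/10% Tween 80 (polysorbate 80)/80% PEG 400 solution, the same with 1% DMSO, or 0.5% methyl cellulose in deionized water suspension. Readouts: oral AUC(inf), oral t1/2, iv clearance, oral bioavailability F.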

[2] = AUC (infinity) in rat at 10 mg/kg, po; format: ADME, organism-based; design: time infinity, dose 10 mg/kg, route oral; settings: plasma; method in brief: as §1
[3] = Biodistribution in mouse adipose tissue at 30 mg/kg, po administered as single dose measured after 8 hrs by LC-MS/MS method; format: ADME, organism-based; design: dose 30 mg/kg, route oral; settings: read-out: Drug uptake
Method in brief: (§2)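 Mice (n = 3) given single oral 30 mg/kg dissolved in 10% ethanol/10% Tween 80/80% PEG 400; tissues collected at sacrifice at 1, 4 and 8 h, snap frozen, later thawed and homogenized in 0.05 M BES pH 7; compound extracted into acetonitrile and quantified by LC-MS/MS against standard curves prepared separately in each tissue matrix.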

[4] = Biodistribution in mouse plasma at 30 mg/kg, po administered as single dose measured after 4 hrs by LC-MS/MS method; format: ADME, organism-based; design: dose 30 mg/kg, route oral; settings: read-out: Drug uptake; method in brief: as §2
[5] = Biodistribution in mouse adipose tissue at 30 mg/kg, po administered as single dose measured after 1 hr by LC-MS/MS method; format: ADME, organism-based; design: dose 30 mg/kg, route oral; settings: read-out: Drug uptake; method in brief: as §2
[6] = Biodistribution in mouse liver at 30 mg/kg, po administered as single dose measured after 1 hr by LC-MS/MS method; format: ADME, organism-based; design: dose 30 mg/kg, route oral; settings: read-out: Drug uptake; method in brief: as §2
[7] = Oral bioavailability in dog at 2 mg/kg; format: ADME, organism-based, Canis lupus familiaris; settings: in vivo
[8] = AUC (infinity) in dog at 2 mg/kg, po; format: ADME, organism-based, Canis lupus familiaris; design: time infinity, dose 2 mg/kg, route oral; settings: plasma
[9] = Oral bioavailability in cynomolgus monkey at 2 mg/kg; format: ADME, organism-based, Macaca fascicularis; settings: in vivo
[10] = Biodistribution in mouse plasma at 30 mg/kg, po administered as single dose measured after 1 hr by LC-MS/MS method; format: ADME, organism-based; design: dose 30 mg/kg, route oral; settings: read-out: Drug uptake; method in brief: as §2
[11] = Biodistribution in mouse liver at 30 mg/kg, po administered as single dose measured after 8 hrs by LC-MS/MS method; format: ADME, organism-based; design: dose 30 mg/kg, route oral; settings: read-out: Drug uptake; method in brief: as §2
[12] = Biodistribution in mouse liver at 30 mg/kg, po administered as single dose measured after 4 hrs by LC-MS/MS method; format: ADME, organism-based; design: dose 30 mg/kg, route oral; settings: read-out: Drug uptake; method in brief: as §2
[13] = Biodistribution in mouse adipose tissue at 30 mg/kg, po administered as single dose measured after 4 hrs by LC-MS/MS method; format: ADME, organism-based; design: dose 30 mg/kg, route oral; settings: read-out: Drug uptake; method in brief: as §2
[14] = AUC (infinity) in cynomolgus monkey at 2 mg/kg, po; format: ADME, organism-based, Macaca fascicularis; design: time infinity, dose 2 mg/kg, route oral; settings: plasma
[15] = Biodistribution in mouse plasma at 30 mg/kg, po administered as single dose measured after 8 hrs by LC-MS/MS method; format: ADME, organism-based; design: dose 30 mg/kg, route oral; settings: read-out: Drug uptake; method in brief: as §2

bioavailability [1]: 83%
AUC(0-inf) [2]: 3170 ng·h/mL
Compound: C[C@@H](c1ccc(-c2ccc(F)cc2)cc1)N1CC[C@](CCO)(c2ccc(F)cc2)OC1=O

bioavailability [1]: 19%
AUC(0-inf) [2]: 915 ng·h/mL
Compound: C[C@@H](c1ccc(-c2ccc(F)cc2F)cc1)N1CC[C@](CCCO)(c2ccccc2)OC1=O

concentration at 8 h [3]: 632 ng/mL
concentration at 4 h [4]: 3260 ng/mL
concentration at 1 h [5]: 5520 ng/mL
concentration at 1 h [6]: 15300 ng/mL
bioavailability [7]: 16%
AUC(0-inf) [8]: 584 ng·h/mL
bioavailability [9]: 26%
concentration at 1 h [10]: 5930 ng/mL
bioavailability [1]: 94%
concentration at 8 h [11]: 1900 ng/mL
AUC(0-inf) [2]: 3870 ng·h/mL
concentration at 4 h [12]: 9810 ng/mL
concentration at 4 h [13]: 3160 ng/mL
AUC(0-inf) [14]: 1500 ng·h/mL
concentration at 8 h [15]: 573 ng/mL
Compound: C[C@@H](c1ccc(-c2ccc(F)cc2F)cc1)N1CC[C@](CCO)(c2ccc(F)cc2)OC1=O

bioavailability [1]: 23%
AUC(0-inf) [2]: 450 ng·h/mL
Compound: C[C@@H](c1ccc(-c2ccc(F)cc2)cc1)N1CC[C@](CCCO)(c2ccccc2)OC1=O

bioavailability [1]: 4%
AUC(0-inf) [2]: 99 ng·h/mL
Compound: Cc1cccc(N2CCC(C)(c3ccccc3)OC2=O)c1 (single isomer, unassigned; isomer 1)

bioavailability [1]: 44%
AUC(0-inf) [2]: 1040 ng·h/mL
Compound: O=C1OC(CCO)(c2ccccc2)CCN1c1cccc(-c2ccc(F)cc2F)c1 (stereo not given)
